The values that follow come from ChEMBL document CHEMBL1146297, “Synthesis of 2'-paclitaxel methyl 2-glucopyranosyl succinate for specific targeted delivery to cancer cells” (Bioorg Med Chem Lett, 2007).

Data set [1] relates to MCF7. The experiment in a line: Cytotoxicity against human MCF7 cells at 25 ng/mL. Type of data set: functional.
Data set [2] can be described thus: Cytotoxicity against human Hep3B cells. Type of data set: functional, cell-based, Hep 3B2.
The test system of data set [3] is RPTEC. As to the kind of experiment: Selectivity index, IC50 for TW01 cells to human RPTEC cells. The data set is classed as functional. In outline: (§1)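 Selectivity index is the IC50 in the cancer line (MCF-7 or NPC-TW01) divided by the IC50 in normal RPTEC cells. Each IC50 is the mean of at least three independent experiments.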
The nature of data set [4]: Stability in human serum for 4 hrs. Type of data set: ADME, cell-free. To be noted: read-out: Stability. In outline:
(§2)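 Compound incubated in human serum at 4 µg/mL serum and 37 °C. It was then extracted with dichloromethane, and the remaining intact material was quantified by reverse-phase HPLC on a C18 column. Sampling ran up to 96 h, and stability is expressed as percent remaining.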

The nature of data set [5]: Solubility in water. The data set is classed as physicochemical.
Data set [6] can be described thus: Cytotoxicity against human MES-SA cells. The data set is classed as functional, cell-based.
In data set [7] the test system is MCF7. As to the kind of experiment: Cytotoxicity against human MCF7 cells. The data set is classed as functional, cell-based. In outline: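 Human MCF-7 breast cancer cells were tested in a panel of eight cancer lines plus RPTEC normal renal epithelial cells, with growth inhibition measured across a concentration range. IC50 is the concentration giving 50% inhibition, taken as the mean of at least three independent experiments with SD under 10%.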

A further data set concerns HCT-116. As to the kind of experiment: Cytotoxicity against human HCT116 cells. The data set is classed as functional, cell-based.
Another data set concerns NCI-H226. The experiment in a line: Cytotoxicity against human NCI-H226 cells. Type of data set: functional, cell-based.
The nature of data set [8]: Half life in human serum. The data set is classed as ADME, cell-free. In outline:
as §2

For data set [9], the system named is RPTEC. As to the kind of experiment: Selectivity index, IC50 for MCF7 cells to human RPTEC cells. Type of data set: functional. In outline: as §1
A further data set relates to MKN-45. The experiment in a line: Cytotoxicity against human MKN45 cells. The data set is classed as functional, cell-based.
In the next data set the test system is A498. The experiment in a line: Cytotoxicity against human A498 cells. The data set is classed as functional, cell-based.
A short description of data set [10]: Cytotoxicity against human TW01 cells. The data set is classed as functional, cell-based.
The subject of data set [11] is RPTEC. As to the kind of experiment: Cytotoxicity against human RPTEC cells. The data set is classed as cell-based.

Converted amounts (≈) assume the structure as drawn.

In general, IC50 refers to the midpoint of a concentration-inhibition curve. What is called solubility is how much of the substance goes into solution per volume. For orientation: half-life means the time in which the quantity being followed falls by half. A lower half-life goes with rapid decline.

In turn, `CC(=O)O[C@H]1C(=O)[C@@]2(C)[C@H]([C@H](OC(=O)c3ccccc3)[C@]3(O)C[C@H](OC(=O)[C@H](OC(=O)CCC(=O)O)[C@@H](NC(=O)c4ccccc4)c4ccccc4)C(C)=C1C3(C)C)[C@]1(OC(C)=O)CO[C@@H]1C[C@@H]2O` returned an Activity with MCF7 [1] of 50%.
For `CO[C@H]1O[C@H](CO)[C@@H](O)[C@@H](O)[C@H]1OC(=O)CCC(=O)O[C@@H](C(=O)O[C@H]1C[C@@]2(O)[C@@H](OC(=O)c3ccccc3)[C@@H]3[C@]4(OC(C)=O)CO[C@@H]4C[C@H](O)[C@@]3(C)C(=O)[C@H](OC(C)=O)C(=C1C)C2(C)C)[C@@H](NC(=O)c1ccccc1)c1ccccc1`, the IC50 in data set [2] worked out at 60.3 nM; in [6], 9.1 nM; with MCF7 [7], 0.7 nM; with HCT-116 it was 25.6 nM; in the data set on NCI-H226, 114 nM; in the data set on MKN-45 it was 14.1 nM. In addition, the IC50 in the data set with A498 came out at 258 nM; in [10] it was 7.2 nM; in the data set with RPTEC [11], 1580 nM. Besides, the entries for the “Ratio IC50” value with RPTEC [3] and in the data set with RPTEC [9] were 0.0046 and 0.0004, respectively. Besides, the remaining at 4 h in [4] came out at 85%. In [5], this compound yielded a solubility of 350 µg/mL (≈ 310 µM). The half-life in [8] is 2.75 days.
On to `CC(=O)O[C@H]1C(=O)[C@@]2(C)[C@H]([C@H](OC(=O)c3ccccc3)[C@]3(O)C[C@H](OC(=O)[C@H](O)[C@@H](NC(=O)c4ccccc4)c4ccccc4)C(C)=C1C3(C)C)[C@]1(OC(C)=O)CO[C@@H]1C[C@@H]2O` [PACLITAXEL], for which the IC50 in data set [2] is 5.4 nM; in [6], 0.5 nM; in the data set with MCF7 [7] it was 0.5 nM; in the data set with HCT-116 it was 0.6 nM; in the data set on NCI-H226, 6.8 nM; in the data set with MKN-45, 0.5 nM. The IC50 in the data set with A498 came to 61 nM; in [10], 0.3 nM; with RPTEC [11], 0.9 nM. The “Ratio IC50” value in the data set on RPTEC [3] was 0.33; in the data set with RPTEC [9], 0.56. Moreover, the solubility in [5] was under 4 µg/mL.
